Measured values from ChEMBL document CHEMBL5316274 (J Med Chem, 2023).
Calls of active or inactive are those of the source. The calls are words filed in the database; no cut-off is given here.

What was measured:
Mu-type opioid receptor [1] = molecular target: T1, Mu-type opioid receptor (Mus musculus, UniProt P42866); assay: Binding affinity to mouse mu opioid receptor expressed in CHO cell membrane assessed as inhibition constant incubated for 1.5 hrs by competitive radioligand binding assay; assay type: cell membranes
[2] = molecular target: Kappa-type opioid receptor (Mus musculus, UniProt P33534); assay: Binding affinity to mouse kappa opioid receptor expressed in CHO cell membrane assessed as inhibition constant incubated for 1.5 hrs by competitive radioligand binding assay; assay type: cell membranes
Mus musculus [3] = species: Mus musculus; assay: Selectivity ratio, ratio of Ki for binding affinity to mouse kappa opioid receptor expressed in CHO cell membrane to Ki for binding affinity to mouse mu opioid receptor expressed in CHO cell membrane
Mu-type opioid receptor [4] = molecular target: T1, Mu-type opioid receptor; assay: Binding affinity to mouse mu opioid receptor expressed in CHO cell membrane assessed as [35S]GTPgammaS binding incubated for 1.5 hrs by liquid scintillation counter analysis; assay type: cell membranes
Outline: (§1)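 MOR [35S]GTPγS functional assay in MOR-CHO membranes (Bmax about 2.5–4 pmol/mg). Efficacy is expressed as % of the maximal stimulation by full agonist DAMGO.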

[5] = molecular target: Mu-type opioid receptor (Mus musculus) (UniProt P42866); assay: Binding affinity to mouse mu opioid receptor expressed in CHO cell membrane assessed as stimulation of [35S]-GTPgammaS binding by measuring maximal efficacy incubated for 1.5 hrs by scintillation spectroscopy analysis relative DAMGO; assay type: cell membranes; outline: as §1
[6] = molecular target: Kappa-type opioid receptor (Mus musculus) (UniProt P33534); assay: Binding affinity to mouse kappa opioid receptor expressed in CHO cell membrane assessed as stimulation of [35S]-GTPgammaS binding by measuring maximal efficacy incubated for 1.5 hrs by scintillation spectroscopy analysis relative U50488H; assay type: cell membranes; settings: filed as modulator
Outline: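 KOR [35S]GTPγS functional assay in KOR-expressing CHO membranes. Efficacy is expressed as % of the maximal stimulation by full agonist U50,488H, with EC50 also determined. Mean of at least three independent experiments.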

[7] = molecular target: Kappa-type opioid receptor (Mus musculus) (UniProt P33534); assay: Binding affinity to mouse kappa opioid receptor expressed in CHO cell membrane assessed as stimulation of [35S]-GTPgammaS binding by measuring maximal efficacy incubated for 1.5 hrs by scintillation spectroscopy analysis relative SNC80; assay type: cell membranes
Mus musculus [8] = assay: Antinociceptive activity in Swiss Webster mouse assessed as inhibition of morphine induced latency to tail withdrawal at 10 mg/kg, sc preincubated for 5 mins followed by morphine addition and measured after 20 mins by warm water tail immersion assay; assay type: functional, organism-based; settings: time 25.0 min
Outline: (§2)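 Male Swiss-Webster mice (n = 5). Compound is given s.c. at time 0 (10 mg/kg in the single-dose screen, a dose range for AD50), and morphine 10 mg/kg follows 5 min later. Tail flick is tested in 56 ± 0.1 °C water 20 min after morphine and scored as % MPE. Saline and morphine alone are the controls.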

Mus musculus [9] = assay: Antinociceptive activity in sc dosed Swiss Webster mouse assessed as inhibition of morphine induced latency to tail withdrawal preincubated for 5 mins followed by morphine addition and measured after 20 mins by warm water tail immersion assay; assay type: functional; settings: 25 min; outline: as §2
[10] = molecular target: Mu-type opioid receptor (Mus musculus) (UniProt P42866); assay: Agonist activity at mouse mu opioid receptor expressed in CHO cells co-expressing Gqi5 assessed as increase in intracellular calcium level incubated for 15 mins by Calcium flux assay; assay type: functional, cell-based
Outline: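 MOR-CHO cells transiently transfected with Gqi5 (4 h at 37 °C, 5% CO2), replated and used 48 h post-transfection. Cells are loaded with fluo-4 AM plus probenecid in HBSS–HEPES buffer for 45 min, then exposed to compound for 15 min (agonist mode 0.3 nM to 3 μM). For antagonist mode DAMGO is then added. Fluorescence (RFU) is read for 90 s and peak values are taken. IC50 comes from non-linear regression. Triplicates, at least four experiments.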

Mu-type opioid receptor [11] = molecular target: T1, Mu-type opioid receptor; assay: Antagonist activity at mouse mu opioid receptor expressed in CHO cells co-expressing Gqi5 assessed as inhibition of DAMGO induced increase in intracellular calcium flux incubated for 15 mins by Calcium flux assay; assay type: functional, cell-based
Outline: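 MOR-CHO cells transiently transfected with Gqi5 (4 h at 37 °C, 5% CO2), replated and used 48 h post-transfection. For antagonist mode DAMGO is then added. Fluorescence (RFU) is read for 90 s and peak values are taken. IC50 comes from non-linear regression. Triplicates, at least four experiments.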

[12] = Protein binding in human plasma at 10 uM and measured upto 24 hrs by equilibrium dialysis based MS analysis; assay type: ADME, cell-free
[13] = Protein binding in rat plasma at 10 uM and measured upto 24 hrs by equilibrium dialysis based MS analysis; assay type: ADME, cell-free
[14] = molecular target: Voltage-gated inwardly rectifying potassium channel KCNH2 (Homo sapiens, UniProt Q12809); assay: Inhibition of human ERG expressed in CHO-K1 cells with holding potential of -80 mV by automated patch clamp assay; settings: CHO-K1 cells expressing human ERG
[15] = Efflux ratio of apparent permeability in human Caco-2 cells; assay type: ADME, cell-based
[16] = Metabolic stability in human liver microsomes assessed as half life; assay type: ADME, Microsome
Outline: (§3)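 Human or rat liver microsomal stability, run by a contract lab. Half-life and hepatic CLint are reported.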

[17] = Metabolic stability in rat liver microsomes assessed as half life; assay type: ADME, Microsome; outline: as §3
Mus musculus [18] = assay: Effect of compound on chronic morphine pelleted Swiss Webster mouse model assessed as decrease in wet-dog shake symptom at 10 to 80 mg/kg, sc and measured for 20 mins by withdrawal assay; assay type: functional, organism-based; settings: dose 10-80 mg/kg
Outline: (§4)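 Male Swiss-Webster mice made dependent with chronic morphine pellets. Compound is injected and wet-dog shakes, paw tremors and jumps are counted over 20 min after each injection.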

Mus musculus [19] = assay: Effect of compound on chronic morphine pelleted Swiss Webster mouse model assessed as decrease in jump symptom at 40 mg/kg, sc and measured for 20 mins by withdrawal assay; assay type: functional, organism-based; outline: as §4
Mus musculus [20] = assay: Effect of compound on chronic morphine pelleted Swiss Webster mouse model assessed as decrease in paw tremors symptom at 10 to 80 mg/kg, sc and measured for 20 mins by withdrawal assay; assay type: functional, organism-based; settings: dose 10-80 mg/kg; outline: as §4
Mus musculus [21] = assay: Effect of compound on chronic morphine pelleted Swiss Webster mouse model assessed as decrease in wet-dog shake symptom at 1 mg/kg, sc and measured for 20 mins by withdrawal assay; assay type: functional, organism-based; outline: as §4
Mus musculus [22] = assay: Effect of compound on chronic morphine pelleted Swiss Webster mouse model assessed as decrease in jump symptom at 1 mg/kg, sc and measured for 20 mins by withdrawal assay; assay type: functional, organism-based; outline: as §4
Mus musculus [23] = assay: Effect of compound on chronic morphine pelleted Swiss Webster mouse model assessed as decrease in paw tremors symptom at 1 mg/kg, sc and measured for 20 mins by withdrawal assay; assay type: functional, organism-based; outline: as §4
Mus musculus [24] = assay: Effect of compound on chronic morphine pelleted Swiss Webster mouse model assessed as decrease in wet-dog shake symptom at 50 mg/kg, sc and measured for 20 mins by withdrawal assay; assay type: functional, organism-based
Mus musculus [25] = assay: Effect of compound on chronic morphine pelleted Swiss Webster mouse model assessed as decrease in jump symptom at 50 mg/kg, sc and measured for 20 mins by withdrawal assay; assay type: functional, organism-based
Mus musculus [26] = assay: Effect of compound on chronic morphine pelleted Swiss Webster mouse model assessed as decrease in paw tremors symptom at 50 mg/kg, sc and measured for 20 mins by withdrawal assay; assay type: functional, organism-based
[27] = Selectivity ratio, ratio of Ki for binding affinity to human delta opioid receptor expressed in CHO cell membrane to Ki for binding affinity to mouse mu opioid receptor expressed in CHO cell membrane
Mus musculus [28] = assay: Antinociceptive activity in Swiss Webster mouse assessed as increase in latency to tail withdrawal at 10 mg/kg, sc observed for 20 mins by warm water tail immersion assay; assay type: functional, organism-based
Outline: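 Male Swiss-Webster mice (23–35 g, 7–8 weeks), n = 5. Compound given 10 mg/kg s.c. at time 0. Tail-flick latency is measured in 56 ± 0.1 °C water and expressed as % maximum possible effect against saline vehicle.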

Compound	Ki (Mu-type opioid receptor [1])	Ki [2]	Ratio Ki (Mus musculus [3])	EC50 (Mu-type opioid receptor [4])	Emax [5]	Activity (Mus musculus [8])	Ratio Ki [27]	other results
Cc1cc2cccc(C(=O)N[C@H]3CC[C@@]4(O)[C@H]5Cc6ccc(O)c7c6[C@@]4(CCN5CC4CC4)[C@H]3O7)c2[nH]1.Cl	0.59 nM	2.1 nM	3.6	3.86 nM	12%	Active		Emax [6]: 73.9%; Emax [7]: 26.7%; ED50 (Mus musculus [9]): 10.6 mg/kg; Activity [10]: inactive; IC50 (Mu-type opioid receptor [11]): 87.5 nM; PPB [12]: 99%; PPB [13]: 96%; IC50 [14]: 0.14 nM; Ratio [15]: 2.2; t1/2 [16]: > 1 h; t1/2 [17]: > 1 h; Activity (Mus musculus [18]): inactive; Activity (Mus musculus [19]): Active; Activity (Mus musculus [20]): Active
C=CCN1CC[C@]23c4c5ccc(O)c4O[C@H]2C(=O)CC[C@@]3(O)[C@H]1C5								Activity (Mus musculus [21]): Active; Activity (Mus musculus [22]): Active; Activity (Mus musculus [23]): Active
O=C(N[C@H]1CC[C@@]2(O)[C@H]3Cc4ccc(O)c5c4[C@@]2(CCN3CC2CC2)[C@H]1O5)c1cccc2cc[nH]c12					19.1%			Emax [6]: 48.3%; Emax ([7]; filed as modulator): 76.8%; ED50 (Mus musculus [9]): 2.07 mg/kg; Activity (Mus musculus [24]): inactive; Activity (Mus musculus [25]): inactive; Activity (Mus musculus [26]): Active
O=Cc1c[nH]c2c(C(=O)N[C@@H]3CC[C@@]4(O)[C@H]5Cc6ccc(O)c7c6[C@@]4(CCN5CC4CC4)[C@H]3O7)cccc12	0.69 nM	4.03 nM	5.8	1.19 nM	21.3%	inactive	< 35.1	
O=C(N[C@@H]1CC[C@@]2(O)[C@H]3Cc4ccc(O)c5c4[C@@]2(CCN3CC2CC2)[C@H]1O5)c1cccc2c(-c3ccccc3)c[nH]c12	1.46 nM	26.1 nM	17.9	1.78 nM	8.47%	inactive	33.8	
O=C(N[C@H]1CC[C@@]2(O)[C@H]3Cc4ccc(O)c5c4[C@@]2(CCN3CC2CC2)[C@H]1O5)c1cccc2c(Cl)c[nH]c12	0.98 nM	5.96 nM	6.1	3.67 nM	13.2%	inactive	37.9	
Cc1c[nH]c2c(C(=O)N[C@@H]3CC[C@@]4(O)[C@H]5Cc6ccc(O)c7c6[C@@]4(CCN5CC4CC4)[C@H]3O7)cccc12	0.46 nM	1.01 nM		1.22 nM				Activity (Mus musculus [28]): Active; Emax ([5]; filed as modulator): 44%
Cc1cc2cccc(C(=O)N[C@@H]3CC[C@@]4(O)[C@H]5Cc6ccc(O)c7c6[C@@]4(CCN5CC4CC4)[C@H]3O7)c2[nH]1	0.31 nM	0.8 nM	2.6	1.51 nM	21.8%	inactive	51.1	
O=C(N[C@H]1CC[C@@]2(O)[C@H]3Cc4ccc(O)c5c4[C@@]2(CCN3CC2CC2)[C@H]1O5)c1cccc2c(C3CCCC3)c[nH]c12	2.66 nM	21.1 nM	7.9	2.05 nM	12.3%	inactive	10.6	
O=C(N[C@@H]1CC[C@@]2(O)[C@H]3Cc4ccc(O)c5c4[C@@]2(CCN3CC2CC2)[C@H]1O5)c1cccc2c([N+](=O)[O-])c[nH]c12	0.54 nM	0.8 nM	1.5	1.13 nM			47.5	Activity (Mus musculus [28]): Active; Emax ([5]; filed as modulator): 60.9%
Cc1c[nH]c2c(C(=O)N[C@H]3CC[C@@]4(O)[C@H]5Cc6ccc(O)c7c6[C@@]4(CCN5CC4CC4)[C@H]3O7)cccc12	0.69 nM	4.2 nM	6.1	2.68 nM	15.7%	Active	20.1	
O=C(N[C@@H]1CC[C@@]2(O)[C@H]3Cc4ccc(O)c5c4[C@@]2(CCN3CC2CC2)[C@H]1O5)c1cccc2cc(Br)[nH]c12	0.35 nM	0.46 nM	1.3	0.88 nM	36.2%	inactive	8.8	
O=C(N[C@@H]1CC[C@@]2(O)[C@H]3Cc4ccc(O)c5c4[C@@]2(CCN3CC2CC2)[C@H]1O5)c1cccc2c(Cl)c[nH]c12	0.62 nM		0.5	1.05 nM			7.2	Activity (Mus musculus [28]): Active; Emax ([5]; filed as modulator): 59.5%
